Screens: PubChem BioAssay, several laboratories
Compounds with a hit are over-represented: about 2.1% of the library has one in this group of screens.
KLF5 inh – KLF5 expression inhibitors, primary screen, DLD-1 cells, luminescence; DLD-1 KLF5 promoter-luciferase reporter; actives 0.23% (n = 290,000); inhibition, % at 5 µM;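 active = inhibition above a per-plate limit of that plate's mean compound inhibition plus 3 SD, cut at about 60% in these data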;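 note: 0% = DMSO wells and 100% = LY294002 at 200 µM; higher means less KLF5 promoter-driven luciferase light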
MT stabilizer – microtubule stabilizers in HeLa cells, primary screen, imaging, high-content imaging | HeLa tubulin immunostaining HCS, 24 h; share of cells brighter than vehicle mean+2SD | % tubulin-high responders, % at 10 µM | actives 0.83% (n = 200,000) | AID 2205, 2009;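 active = plate Z-score above 3 for both tubulin-high and condensed-nucleus cell shares, with cell loss under 80%, at 10 µM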;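 note: anti alpha tubulin signal scored within the nucleus-defined area of each cell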
IEC-6 cytotox – cytotoxicity in IEC-6 intestinal epithelial cells, primary screen, cytotoxicity control for KLF5 inhibitor project, cell-based, luminescence; IEC-6 cytotoxicity, luminescence viability; inhibition, % at 5 µM; actives 0.78% (n = 290,000);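 note: 0% = plate median of test compound wells and 100% = cytotoxic reference compound wells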
BaF3 tox – parental Ba/F3 cell viability inhibition, counter-screen for JAK2V617F inhibitor project, murine pro-B, CellTiter-Glo luminescence | inhibition, % at 5.6 µM | CellTiter-Glo ATP luminescence | actives 1.1% (n = 220,000);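 active = inhibition above a per-campaign cutoff, the mean inhibition of all tested compounds plus 3 SD, cut at about 27% in these data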;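 note: 0% = DMSO wells and 100% = JAK Inhibitor I control wells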
bCat nuc transl – modulators of beta-catenin nuclear translocation, primary screen, imaging, HeLa cells, immunofluorescence, high-content | nuclear translocation activity, % at 5 µM | actives 0.3% (n = 190,000) | AID 1665, 2009;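 active = nuclear translocation activity above 50% at 5 µM, with a well cell count of 50 or more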;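 note: per-cell ratio of nuclear to cytoplasmic median beta-catenin stain intensity; plate controls were DMSO negative control for no effect and GSK-3 inhibitor IX positive control for full effect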
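test system = HeLa cells, endogenous beta-catenin | dosing = single 5 µM dose plus 0.02–20 µM confirmation series | times = compound treatment 24 h, 37°C, 5% CO2 | technique = beta-catenin immunofluorescence imaging with DAPI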
Ba/F3 V617F tox – reduced viability of JAK2V617F-dependent Ba/F3 cells, primary screen, JAK2V617F inhibitor project, cell-based, Ba/F3 EpoR-JAK2V617F, luminescence. inhibition, % at 5.6 µM. ATP luminescence. AID 1446, 2008. actives 1.1% (n = 220,000);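 active = inhibition above the campaign mean plus 3 SD over all tested compounds, cut at about 24% in these data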;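 note: cytokine-independent growth of Ba/F3 cells driven by EpoR plus mutant JAK2; 0% = DMSO-treated cells and 100% = JAK inhibitor I control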
IEC-6 tox confirm – cytotoxic compounds in IEC-6 epithelial cells, confirmation, cytotoxicity control, cell-based, luminescence | shares compounds with IEC-6 cytotox | IEC-6 rat intestinal epithelial viability | inhibition, % at 5 µM | actives 63% (n = 1,900);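 note: 0% = vehicle and 100% = reference cytotoxic drug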
The depositor's hits bear a star; . = no result shown. Cut-off read from the data, not from the text of the source, unless noted: active = inhibition above about 22%; inactive = the rest.

SMILES	KLF5 inh	MT stabilizer	IEC-6 cytotox	BaF3 tox	bCat nuc transl	Ba/F3 V617F tox	IEC-6 tox confirm
S=C(c1ccc(-c2ccc(Cl)cc2)o1)N1CCCCC1	-165.1	3.0	-3.9	-0.4	-1.7	-1.3	.
COc1ccc(CCNCc2c(OC)ccc3ccccc23)cc1OC	-24.2	.	25.6*	.	.	.	4.2
CN1CCN(Cc2cc(Cl)c3cccnc3c2OC(=O)c2cccs2)CC1	-9.0	2.4	8.2	9.7	-2.4	0.8	.
O=C(Nc1nc(-c2ccccn2)cs1)Nc1ccc(F)cc1F	-2.7	.	49.5*	.	.	.	46.8*
COC(=O)c1cn(C(=O)c2ccc(OC)cc2)c2ccccc12	31.1	.	51.5*	.	.	.	33.9*
O=C1CC(c2ccccc2)CC(O)=C1C=NCc1ccccc1Cl (centres undefined)	51.3	32.5	30.6*	28.7*	-0.8	42.9*	29.8*
CCOC(=O)Nc1ccc2nc(Sc3ccc(Cl)cc3)sc2c1	15.3	.	38.0*	24.7	-0.7	21.4	23.6*
COc1ccc(S(=O)(=O)N2CCN(C)CC2)cc1NC(=O)c1ccccc1F	-25.0	.	3.7	.	.	.	.
COc1ccc(-n2cc(-c3ccc(Cl)cc3)[nH]c2=S)cc1	-42.1	.	-5.9	-0.8	-0.1	-4.9	.
Cc1ccccc1NC(=O)CN1C(=O)N/C(=C\c2ccc(N3CCOCC3)c(F)c2)C1=O	-1.6	3.7	3.1	9.1	-1.8	-1.7	.
O=C(N/N=C(\c1ccccc1)c1cccnc1)c1cc(O)ccc1O	-26.8	.	5.4	.	.	.	.
COC1=C(N)C(=O)c2nc(-c3nc(C(=O)O)c(C)c(-c4ccc(OC)c(OC)c4O)c3N)ccc2C1=O	-10.2	42.2	45.0*	71.4*	.	86.1*	101.2*
CCN(CC(=O)Nc1c(F)cccc1F)C(=O)CCc1ccc(OC)cc1	12.1	4.7	-0.5	11.1	-2.7	2.1	.
CCN(CC)c1ccc2c(Cl)c(Br)c(=O)oc2c1	-25.2	16.2	49.5*	2.9	.	1.5	27.0*
Cc1cc(C(=O)NNc2ccc(F)cc2F)no1	21.3	.	32.0*	-1.4	4.5	-0.5	-8.0
Cc1ccc2c(c1)C(=O)C(=O)N2CC1COc2ccccc2O1 (centres undefined)	-8.1	.	82.6*	.	.	.	8.9
CCOc1ccc(NS(=O)(=O)c2ccc(C(=O)N3CCC3)cc2)cc1	-4.4	.	0.5	.	.	.	.
CCCN1CCC(NCc2cn(C)nc2-c2ccc(Oc3ccccc3)cc2)CC1	-8.9	.	35.9*	67.5*	1.2	52.5*	43.0*
CC(=O)NC(c1ccco1)c1ccc2cccnc2c1O (centres undefined)	27.8	1.8	17.7	7.7	.	8.6	.
COc1ccc(C(=O)C(CCC(CNC(C)(C)C)C(=O)c2ccc(OC)cc2)CNC(C)(C)C)cc1 (centres undefined)	-3.3	2.3	70.9*	100.8*	13.2	101.5*	59.5*
COc1cc2ncnc(Nc3ccc4c(c3)OCO4)c2cc1OC	-34.0	.	26.8*	.	.	.	57.6*
Cc1[nH]n2c(=O)cc(C(C)(C)C)nc2c1-c1ccccc1	23.1	3.7	33.5*	13.4	0.6	8.8	35.3*
Cc1ccc(C(=O)c2cc([N+](=O)[O-])ccc2N2CC(C)OC(C)C2)cc1 (centres undefined)	-6.0	19.8	-1.9	5.8	-1.6	-1.4	.
COc1ccc(C/C(C)=N\NC(=O)c2cn(C)c3ccccc23)cc1OC	41.3	.	30.8*	10.0	0.8	17.5	-8.9
CCOC(=O)c1cnc2nc(C)[nH]n2c1=O	3.2	2.9	0.5	8.1	.	-2.9	.
SMILES	KLF5 inh	MT stabilizer	IEC-6 cytotox	BaF3 tox	bCat nuc transl	Ba/F3 V617F tox	IEC-6 tox confirm
O=[N+]([O-])c1cc([N+](=O)[O-])c2oc(-c3ccccc3)c(Br)c2c1O	0.7	.	28.6*	.	.	.	8.2
CCOC(=O)C(=CNc1cc(C)nn1C(C)(C)C)C(=O)OCC	11.2	0.8	0.5	9.0	-0.8	-1.8	.
CCOC(=O)c1ccccc1NC(=O)Cn1c(-c2nonc2N)nc2ccccc21	45.5	6.7	76.7*	75.0*	63.0*	78.9*	52.4*
CCn1c(SCC(=O)c2ccccc2)nc2ccccc2c1=O	-8.2	2.2	61.2*	7.4	0.6	2.9	36.6*
CCCNC(=O)CSc1nc2[nH]ncc2c(=O)[nH]1	2.8	2.2	3.0	0.1	0.1	-4.8	.
CCC1(C)NC(=O)N(/N=C/c2ccc(C)s2)C1=O (centres undefined)	-46.9	.	0.3	.	.	.	.
CCOC(=O)Nc1ccc2c(c1)N(C(=O)CCN(CC)CC)c1ccccc1CC2	-20.6	.	5.1	.	.	.	.
CCc1ccc2nc(Nc3nc(COC)cc(=O)[nH]3)nc(C)c2c1	-30.2	1.8	3.4	3.4	0.2	-2.2	.
Nc1c(-c2ccccc2)sc2ccc3ccccc3[n+]12	-25.6	.	3.4	.	.	.	.
COc1ccccc1C1CC(=O)Nc2cc3c(cc21)OCCO3 (centres undefined)	63.8*	13.4	75.4*	72.1*	-3.3	73.2*	59.7*
CC(C)n1cc(NC(=O)c2cc(-c3ccccc3)on2)cn1	-2.7	28.3*	64.1*	27.6*	.	40.8*	46.2*
Cc1ccc(C(=O)Nc2ccc(C(=O)N/N=C/c3c[nH]c4ccccc34)cc2)cc1	-35.9	3.4	6.2	3.0	-0.7	-1.8	.
CCCCCCCCCCCCOC(=O)C[N+](C)(C)C	-8.9	.	-4.5	11.7	0.5	8.5	.
O=C(C[n+]1cc(-c2ccc(Cl)c(Cl)c2)n2c1CCC2)OCc1ccccc1	6.0	2.2	0.2	6.4	0.4	-0.5	.
Cc1cccc(C(=O)N[C@H](C(=O)Nc2nc3ccccc3[nH]2)C(C)C)c1	16.7	14.8	73.7*	27.4*	26.1	77.0*	55.6*
CC(C(=O)Nc1ccc(C#N)cc1)N(C)CC(=O)Nc1ccccc1Br (centres undefined)	-4.9	2.6	4.9	2.0	0.1	1.4	.
CC(C)c1ccc(NC(=O)CCc2ccccc2)cc1	-63.7	.	28.9*	.	.	.	52.3*
Cc1ccccc1NS(=O)(=O)c1cc2c3c(c1)CC(=O)N3CCC2	-38.4	.	1.8	.	.	.	.
CC(C)(C(=O)O)n1cncn1	-33.5	4.6	-5.1	7.9	-0.3	-1.3	.
CC(=O)Nc1ccc(S(=O)(=O)N(CCO)Cc2ccccc2)cc1	-23.9	1.4	-5.5	4.8	.	-0.5	.
